pIC50, pKi: −log10 of the molar value.
Assays:
hERG = hERG (Homo sapiens, UniProt Q12809); experiment: Patch-clamp electrophysiology of hERG blockade in HEK 293 cells; assay type: cell-based; details: for pIC50: read-out: IC50 at hERG, patch-clamp, whole cell tail currents
Outline: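 Whole-cell patch clamp of hERG (described as mutants) expressed in HEK 293 cells. Pipette: 10 mM KCl, 110 mM K-aspartate, 5 mM MgCl2, 5 mM Na2ATP, 10 mM EGTA, 5 mM HEPES, 1 mM CaCl2, pH 7.2. Holding at −80 mV, 1-s step to +50 mV, tail current read at −100 mV. Test compound freshly dissolved in Tyrode, used within two hours.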

rDAT = rDAT (Rattus norvegicus, UniProt P23977); experiment: Radioligand binding assay of rDAT with [3H]WIN35,428 in rat striatal membranes
Sequence of rDAT (P23977 whole entry): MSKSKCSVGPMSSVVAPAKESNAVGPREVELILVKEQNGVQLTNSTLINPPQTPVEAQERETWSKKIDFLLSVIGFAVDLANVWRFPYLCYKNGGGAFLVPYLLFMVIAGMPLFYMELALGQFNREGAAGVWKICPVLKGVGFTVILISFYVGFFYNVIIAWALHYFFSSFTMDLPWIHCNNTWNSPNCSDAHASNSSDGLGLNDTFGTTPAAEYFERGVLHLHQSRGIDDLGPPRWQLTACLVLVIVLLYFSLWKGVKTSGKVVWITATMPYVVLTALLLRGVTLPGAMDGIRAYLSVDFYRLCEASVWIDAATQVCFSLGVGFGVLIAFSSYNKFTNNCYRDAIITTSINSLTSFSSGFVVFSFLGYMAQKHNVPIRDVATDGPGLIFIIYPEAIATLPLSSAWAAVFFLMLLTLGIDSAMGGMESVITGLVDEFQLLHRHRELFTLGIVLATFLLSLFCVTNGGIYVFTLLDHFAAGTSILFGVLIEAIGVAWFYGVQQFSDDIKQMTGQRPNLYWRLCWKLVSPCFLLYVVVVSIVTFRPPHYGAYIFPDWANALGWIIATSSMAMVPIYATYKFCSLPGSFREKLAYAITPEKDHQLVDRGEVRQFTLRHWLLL

Sequence of hERG (Q12809 whole entry): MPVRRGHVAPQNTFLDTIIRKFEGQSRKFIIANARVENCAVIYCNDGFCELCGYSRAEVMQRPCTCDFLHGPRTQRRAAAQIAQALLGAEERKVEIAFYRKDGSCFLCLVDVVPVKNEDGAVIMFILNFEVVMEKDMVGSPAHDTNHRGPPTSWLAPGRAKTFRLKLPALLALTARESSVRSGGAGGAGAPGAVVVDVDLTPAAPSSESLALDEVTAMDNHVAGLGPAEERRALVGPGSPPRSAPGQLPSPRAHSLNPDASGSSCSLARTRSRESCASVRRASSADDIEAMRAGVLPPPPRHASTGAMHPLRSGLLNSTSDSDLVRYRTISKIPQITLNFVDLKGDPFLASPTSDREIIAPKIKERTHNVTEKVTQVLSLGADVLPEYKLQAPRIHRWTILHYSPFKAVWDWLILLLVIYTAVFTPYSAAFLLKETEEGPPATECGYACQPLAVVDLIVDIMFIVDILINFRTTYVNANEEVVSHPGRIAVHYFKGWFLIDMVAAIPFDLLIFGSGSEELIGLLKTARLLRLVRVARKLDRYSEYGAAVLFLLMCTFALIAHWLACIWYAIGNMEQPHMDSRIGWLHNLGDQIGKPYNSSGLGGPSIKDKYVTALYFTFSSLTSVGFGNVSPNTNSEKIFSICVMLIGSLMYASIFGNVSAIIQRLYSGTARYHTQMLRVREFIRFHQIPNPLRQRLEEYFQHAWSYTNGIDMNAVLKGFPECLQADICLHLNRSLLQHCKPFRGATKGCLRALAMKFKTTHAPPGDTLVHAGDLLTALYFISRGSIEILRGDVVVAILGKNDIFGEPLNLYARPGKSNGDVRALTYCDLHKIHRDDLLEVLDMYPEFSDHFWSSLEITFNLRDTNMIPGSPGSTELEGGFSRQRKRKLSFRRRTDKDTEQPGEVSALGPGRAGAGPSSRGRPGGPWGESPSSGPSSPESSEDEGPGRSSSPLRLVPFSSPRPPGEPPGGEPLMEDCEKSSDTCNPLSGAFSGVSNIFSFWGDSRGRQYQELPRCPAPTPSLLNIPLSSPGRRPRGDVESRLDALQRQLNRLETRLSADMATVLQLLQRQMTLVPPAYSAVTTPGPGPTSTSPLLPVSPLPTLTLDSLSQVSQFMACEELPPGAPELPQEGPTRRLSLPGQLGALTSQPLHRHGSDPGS

Structure (SMILES)	pIC50 (hERG)	fold higher affinity than JJC8-016 at DAT (rDAT; ratio of Ki values, JJC8-088 versus JJC8-016)	pKi (rDAT; read-out: Ki at DAT, [3H]WIN35,428 as the radioligand)	fold lower affinity than JJC8-016 at hERG (hERG; ratio of IC50 values, JJC8-088 versus JJC8-016)
Fc1ccc(C(SCCNCCCc2ccccc2)c2ccc(F)cc2)cc1 [JJC8-016]	7.22	–	–	–
[O-][S+](CCN1CCN(CC(O)Cc2ccccc2)CC1)C(c1ccc(F)cc1)c1ccc(F)cc1 (centres unmarked) [JJC8-088]	6.89	~ 90 fold	8.59	~ 2 fold
